According to ChEMBL document CHEMBL5390247, “Aryl azoles based scaffolds for disrupting tumor microenvironment” (Bioorg Med Chem, 2023):

What was measured:
[1] = Toxicity against interferon gamma-stimulated human THP-1 monocyte cells co-cultured with human HT-29 cells assessed as reduction in cell viability at 100 uM incubated for 48 hrs by flow cytometry analysis; format: cell-based; details: thp-1, 48 h
Procedure, shortened: (§1)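 HT-29 cells at 10^5/well seeded and grown 24 h. Medium then replaced with medium containing IFN-γ (10 ng/ml), 5 × 10^5 THP-1 cells/well and compound at 100 µM; DMSO used as control. After 48 h, THP-1 cells collected from supernatant and cancer cells by trypsinisation. Both fixed in 4% paraformaldehyde and counted by flow cytometry relative to control.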

HT-29 [2] = experiment: Antiproliferative activity against human HT-29 cells assessed as relative PD-L1 protein expression in membrane at 100 uM incubated for 48 hrs by flow cytometry analysis relative to control; format: functional
HT-29 [3] = experiment: Antiproliferative activity against human HT-29 cells assessed as relative PD-L1 protein expression in whole cell at 100 uM incubated for 48 hrs by flow cytometry analysis relative to control; format: functional
HT-29 [4] = experiment: Antiproliferative activity against human HT-29 cells assessed as relative c-Myc protein expression at 100 uM incubated for 48 hrs by flow cytometry analysis relative to control; format: functional
HT-29 [5] = experiment: Antiproliferative activity against human HT-29 cells assessed as relative VEGFR-2 protein expression in membrane at 100 uM incubated for 48 hrs by flow cytometry analysis relative to control; format: functional
HT-29 [6] = experiment: Antiproliferative activity against human HT-29 cells assessed as relative VEGFR-2 protein expression in whole cell at 100 uM incubated for 48 hrs by flow cytometry analysis relative to control; format: functional
HT-29 [7] = experiment: Immunomodulatory activity in human HT-29 cells co-cultured with interferon gamma-stimulated THP-1 cells assessed as cell viability at 100 uM incubated for 48 hrs by flow cytometry analysis relative to control; format: functional; details: read-out: Activity; procedure, shortened: as §1
HT-29 [8] = experiment: Immunomodulatory activity in human HT-29 cells co-cultured with interferon gamma-stimulated THP-1 cells assessed as relative CD-47 protein expression in membrane at 100 uM incubated for 48 hrs by flow cytometry analysis relative to control; format: functional
HT-29 [9] = experiment: Immunomodulatory activity in human HT-29 cells co-cultured with interferon gamma-stimulated THP-1 cells assessed as relative PD-L1 protein expression in membrane at 100 uM incubated for 48 hrs by flow cytometry analysis relative to control; format: functional
HT-29 [10] = experiment: Immunomodulatory activity in human HT-29 cells co-cultured with interferon gamma-stimulated THP-1 cells assessed as inhibition of cell growth at 100 uM incubated for 48 hrs by flow cytometry analysis relative to control; format: functional; procedure, shortened: as §1

In the case of O=[N+]([O-])c1cccc(-c2nnn(Cc3cccc(Cl)c3)n2)c1, the Activity [1] is reported as “Non-Toxic”, the Activity (HT-29 [2]) is reported as greater than 100% and the Activity (HT-29 [3]) is reported as 90%. The Activity (HT-29 [4]) was greater than 100%, the Activity (HT-29 [5]) was 97% and the Activity (HT-29 [6]) was greater than 100%. For the same molecule, the viability at 100 µM (HT-29 [7]) was 90%, the Activity (HT-29 [8]) was 95% and the Activity (HT-29 [9]) was 136%.
For Cc1ccccc1Cn1nnc(-c2cccc(N)c2)n1, the Activity [1] was “Non-Toxic”, the viability at 100 µM (HT-29 [7]) was 25% and the inhibition at 100 µM (HT-29 [10]) was greater than 70%. The Activity (HT-29 [8]) was 75% and the Activity (HT-29 [9]) was 103%.
In the case of Nc1cccc(-c2cn(Cc3ccccc3)nn2)c1, the Activity [1] is reported as “Non-Toxic”, the viability at 100 µM (HT-29 [7]) is reported as 78% and the Activity (HT-29 [8]) is reported as 103%. It also gave an Activity (HT-29 [9]) of 109%.
For Cc1ccccc1Cn1nnc(-c2cccc([N+](=O)[O-])c2)n1, the Activity [1] was “Non-Toxic”, the Activity (HT-29 [2]) was 64% and the Activity (HT-29 [3]) was 94%. It also gave an Activity (HT-29 [4]) of 91%, an Activity (HT-29 [5]) greater than 100% and an Activity (HT-29 [6]) of 72%. It also gave a viability at 100 µM (HT-29 [7]) of 56%, an Activity (HT-29 [8]) of 75% and an Activity (HT-29 [9]) of 165%.
For Cc1cccc(Cn2nnc(-c3cccc([N+](=O)[O-])c3)n2)c1, the Activity [1] was “Non-Toxic”, the Activity (HT-29 [2]) was 65% and the Activity (HT-29 [3]) was 97%. The Activity (HT-29 [4]) was 89%, the Activity (HT-29 [5]) was greater than 100% and the Activity (HT-29 [6]) was 84%. It also gave a viability at 100 µM (HT-29 [7]) of 42%, an Activity (HT-29 [8]) of 73% and an Activity (HT-29 [9]) of 166%.
For COc1ccc(Cn2cc(-c3cccc(N)c3)nn2)cc1, the Activity [1] was “Non-Toxic”, the viability at 100 µM (HT-29 [7]) was 40% and the Activity (HT-29 [8]) was 82%. The Activity (HT-29 [9]) was 113%.
With Nc1cccc(-c2nnn(Cc3ccccc3)n2)c1 the Activity [1] was “Non-Toxic”, the viability at 100 µM (HT-29 [7]) was 64% and the Activity (HT-29 [8]) was 104%. The Activity (HT-29 [9]) was 104%.
For O=[N+]([O-])c1cccc(-c2nnn(Cc3ccccc3Br)n2)c1, the Activity [1] was “Non-Toxic”, the Activity (HT-29 [2]) was greater than 100% and the Activity (HT-29 [3]) was 97%. For the same molecule, the Activity (HT-29 [4]) was 90%, the Activity (HT-29 [5]) was greater than 100% and the Activity (HT-29 [6]) was 75%. For the same molecule, the viability at 100 µM (HT-29 [7]) was 43%, the Activity (HT-29 [8]) was 85% and the Activity (HT-29 [9]) was 94%.
With Nc1cccc(-c2cn(Cc3ccccc3Br)nn2)c1 the Activity [1] was “Non-Toxic”, the viability at 100 µM (HT-29 [7]) was 35% and the Activity (HT-29 [8]) was 75%. For the same molecule, the Activity (HT-29 [9]) was 110%.
With Cc1ccccc1Cn1cc(-c2cccc(N)c2)nn1 the Activity [1] was “Non-Toxic”, the viability at 100 µM (HT-29 [7]) was 74% and the Activity (HT-29 [8]) was 87%. For the same molecule, the Activity (HT-29 [9]) was 120%.
With Cc1ccc(Cn2cc(-c3cccc(N)c3)nn2)cc1 the Activity [1] was “Non-Toxic”, the viability at 100 µM (HT-29 [7]) was 73% and the Activity (HT-29 [8]) was 101%. For the same molecule, the Activity (HT-29 [9]) was 144%.
In the case of COc1cccc(Cn2cc(-c3cccc(N)c3)nn2)c1, the Activity [1] is reported as “Non-Toxic”, the viability at 100 µM (HT-29 [7]) is reported as 33% and the Activity (HT-29 [8]) is reported as 89%. The Activity (HT-29 [9]) was 113%.
In the case of Cc1cccc(Cn2cc(-c3cccc(N)c3)nn2)c1, the Activity [1] is reported as “Non-Toxic”, the viability at 100 µM (HT-29 [7]) is reported as 44% and the Activity (HT-29 [8]) is reported as 86%. It also gave an Activity (HT-29 [9]) of 114%.
With Nc1cccc(-c2cn(Cc3cccc(Br)c3)nn2)c1 the Activity [1] was “Non-Toxic”, the viability at 100 µM (HT-29 [7]) was 9% and the inhibition at 100 µM (HT-29 [10]) was greater than 90%. For the same molecule, the Activity (HT-29 [8]) was 95% and the Activity (HT-29 [9]) was 137%.
For Cc1ccc(Cn2nnc(-c3cccc([N+](=O)[O-])c3)n2)cc1, the Activity [1] was “Non-Toxic”, the Activity (HT-29 [2]) was 63% and the Activity (HT-29 [3]) was 92%. It also gave an Activity (HT-29 [4]) of 78%, an Activity (HT-29 [5]) greater than 100% and an Activity (HT-29 [6]) of 65%. It also gave a viability at 100 µM (HT-29 [7]) of 22%, an inhibition at 100 µM (HT-29 [10]) greater than 70% and an Activity (HT-29 [8]) of 88%. The Activity (HT-29 [9]) was 168%.
In the case of COc1ccccc1Cn1cc(-c2cccc(N)c2)nn1, the Activity [1] is reported as “Non-Toxic”, the viability at 100 µM (HT-29 [7]) is reported as 62% and the Activity (HT-29 [8]) is reported as 62%. The Activity (HT-29 [9]) was 114%.
For O=[N+]([O-])c1cccc(-c2nnn(Cc3ccccc3)n2)c1, the Activity [1] was “Non-Toxic”, the Activity (HT-29 [2]) was 66% and the Activity (HT-29 [3]) was greater than 100%. For the same molecule, the Activity (HT-29 [4]) was 82%, the Activity (HT-29 [5]) was greater than 100% and the Activity (HT-29 [6]) was greater than 100%. The viability at 100 µM (HT-29 [7]) was 32%, the Activity (HT-29 [8]) was 71% and the Activity (HT-29 [9]) was 150%.
